Bioassay records: PubChem, Broad Institute
A selection: hits, their analogues and other compounds. The true share with any hit is near 3.3%.
Xi reactivation = reactivates the inactive X chromosome in mouse fibroblasts; XiGFP mouse fibroblasts, % GFP-positive cells imaging, 3 d; cells co-treated with 5-aza-dC sensitizer; scaled so ellipticine positive control = 100%; activation, % at 7.58 µM; hit rate 0.055% among 360,000; AID 743238;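 active = mean normalized replicate activation at least 10% and every replicate at or above 10%; inconclusive = only one of the two criteria met; inactive = mean below 10% and not all replicates reach 10%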;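 also: 0% = median of on-plate neutral control wells and 100% = ellipticine 6 µM median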
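System: XiGFP fibroblasts, SV40-immortalized. Medium: DMEM plus 5-aza-dC sensitizer. Doses: single point. Timing: 3 d treatment, 15 min room-temperature fixation. Control set: ellipticine 6 µM.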
DENV2 CPE rescue = inhibitors of DENV2 cytopathic effect; CPE inhibition, % at 9.99 µM; hit rate 1.7% among 350,000; DENV2-infected cells, cytopathic effect rescue, plate reader; AID 651640; in the data active = CPE inhibition above about 20%, passing the limit was not always enough; inconclusive = no clear call, values can overlap the other calls; tested in BHK-21 cells;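 also: 0% = median of neutral control wells and 100% = median of positive control wells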
PglD inh = PglD (C. jejuni) enzyme inhibition. purified PglD enzyme, DTNB colorimetric CoA detection. inhibition, % at 12.5 µM. hit rate 0.098% among 360,000. AID 602405; in the data active = inhibition above about 16%, passing the limit was not always enough; inconclusive = no clear call, values can overlap the other calls
E-selectin induc = induces E-selectin expression in human endothelial cells; hit rate 0.37% among 260,000; HUVEC E-selectin immunofluorescence imaging; normalized: neutral wells 0, TNF-alpha wells 100; AID 686992; activation, % at 7.58 µM;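 active = mean E-selectin-positive cell signal at least 10% of the positive control, reached in at least 60% of replicates, without over 20% cell loss; inconclusive = no rule given, readout overlaps actives, possibly toxicity-flagged; inactive = the rest, including those meeting only one limit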
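Material: HUVEC primary endothelial cells; Amount: 3,000 cells per well; Dosing: single concentration; Medium: EGM-2 growth medium on 0.1% gelatin-coated wells; Read-out basis: percent E-selectin-positive cells; Signal: immunofluorescence imaging; Control set: TNF-alpha, DMSO.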
FGF22 binding = binders of recombinant human FGF22 by thermal shift. hit rate 1.5% among 340,000. activity (Tm shift, normalised), % at 9.99 µM. Q9HCT0. SYPRO orange fluorescence; percent of sucrose octasulfate shift, DMSO zero;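 active = mean Tm shift, scaled 0 neutral to 100 positive control, at about 1.3% or above, every replicate too, limit read from the data; inconclusive = no clear call, values can overlap the other calls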
Target sequence (Q9HCT0 whole entry, looked up): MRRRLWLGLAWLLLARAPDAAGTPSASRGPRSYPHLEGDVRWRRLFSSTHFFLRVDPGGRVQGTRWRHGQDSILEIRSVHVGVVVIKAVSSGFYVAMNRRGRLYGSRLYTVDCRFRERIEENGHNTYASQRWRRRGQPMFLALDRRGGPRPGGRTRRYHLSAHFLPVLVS
C2C12 statin = suppression of simvastatin myotoxicity | rescue of ATP level, % at 7.49 µM | C2C12 myotubes + simvastatin, ATP luminescence, 48 h; scaled: DMSO 0, geranylgeraniol control 100 | AID 602340 | hit rate 0.78% among 330,000;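 active = mean ATP rescue above about 67%, or every replicate alone reaching that limit, limit read from the data, passing the limit was not always enough; inconclusive = no clear call, values can overlap the other calls; inactive = mean under the limit and some replicate under it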;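 also: myotubes were challenged with 10 µM simvastatin during compound exposure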
* marks the source's active call; other numbers are inactive results; ? = inconclusive; . = not tested or not shown.

SMILES | Xi reactivation | DENV2 CPE rescue | PglD inh | E-selectin induc | FGF22 binding | C2C12 statin
C[C@@H]1CCCCO[C@H](CN(C)C(=O)Nc2cccc3ccccc23)[C@@H](C)CN([C@H](C)CO)C(=O)c2cc(NC(=O)Nc3cccc4ccccc34)ccc2O1 | 0 | 5 | -3 | 0 | 1.6* | .
Cc1ccc(S(=O)(=O)N(C)C[C@@H]2OCCCC[C@H](C)Oc3ccc(NC(=O)Nc4ccc5c(c4)OCO5)cc3C(=O)N([C@H](C)CO)C[C@H]2C)cc1 | 0 | 1 | -60 | . | 0 | .
COc1ccc2[nH]c(=O)c(CN(C)C(=O)COc3ccccc3)cc2c1 | . | . | 1 | . | . | 72*
COc1cc2c(cc1OC)[C@@]1(c3ccccc3)CCCC[C@H]1[C@@H]2NC(=O)C(F)(F)F | 0 | 20* | . | 0 | 0 | .
CO[C@@H]1CN(C)C(=O)c2cc(NC(=O)C3CCC3)ccc2OC[C@H](C)N(Cc2ccccn2)C[C@@H]1C | 0 | 1 | 5 | 0 | 0 | -8
CCOC(=O)N1CCN(C(=O)CSc2nnc(Cc3ccccc3)o2)CC1 | 0 | ? | 6 | 0 | 43* | -8
CCN(CC)C(=O)c1sc(NC(=O)c2c(OC)cccc2OC)c(C#N)c1C | 0 | 0 | 5 | . | 0 | .
COc1ccc(-c2nc(NCCCN(C)C)c3ccccc3n2)cc1 | 0 | 30* | -2 | . | 0 | 1
CCCNC(=O)N1CC2(CN(C(=O)c3cccnc3)C2)c2c([nH]c3cc(OC)ccc23)[C@@H]1CO | 0 | -18 | . | 0 | 0 | .
CC(=O)c1c(C)[nH]c(C(=O)Nc2ccc(F)cc2F)c1C | 0 | 1 | 4 | . | 0 | -8
COc1ccc(/C=N/Nc2nc(NCc3ccco3)nc(Nc3ccc(OC)cc3)n2)cc1 | 0 | 8 | 4 | 13 | 0 | -1
COCCCC1CCN(C(=O)C2CCC(=O)N(CCCc3ccccc3)C2)CC1 (stereo not given) | 0 | 1 | -3 | 0 | 43* | 11
Cc1ccc(S(=O)(=O)Nc2cccc3c2O[C@@H](CN(C)C(=O)Nc2ccc(F)cc2)[C@@H](C)CN([C@H](C)CO)C3=O)cc1 | 0 | 2 | -2 | 0 | 0 | -52
COc1ccc(S(=O)(=O)Nc2cccc3c2O[C@@H](CN(C)Cc2ccc(-c4ccccc4)cc2)[C@@H](C)CN([C@H](C)CO)C3=O)cc1 | -1 | 11 | -1 | 0 | -1 | 6
CS(=O)(=O)N1[C@@H]2c3ccc(-c4ccc(F)cc4)c(=O)n3C[C@H]1[C@H](CO)[C@H]2C(=O)N1CCOCC1 | 1 | 115* | -1 | 0 | 0 | 0
COCC(=O)Nc1ccc2c(c1)OC[C@@H](C)N(Cc1cccnc1)C[C@H](C)[C@H](OC)CN(C)C2=O | 0 | -4 | . | 0 | 0 | .
C[C@@H]1CN([C@H](C)CO)C(=O)Cc2cc(NC(=O)CCN3CCOCC3)ccc2O[C@H]1CN(C)S(C)(=O)=O | 0 | 15 | 0 | 332* | 0 | -11
C[C@H]1CCCCO[C@H](CN(C)S(=O)(=O)c2ccccc2)[C@@H](C)CN([C@@H](C)CO)C(=O)c2cc(NC(=O)Nc3ccc4c(c3)OCO4)ccc2O1 | 0 | 61* | -4 | 0 | -1 | .
Cc1cc(-c2ccccc2)[nH]c(=O)c1C#N | 0 | -4 | . | . | 43* | .
COc1ccc(CN(C)C[C@@H]2Oc3ccc(NC(=O)C4CCCCC4)cc3C(=O)N([C@H](C)CO)C[C@H]2C)cc1 | 0 | 10 | 2 | 0 | 0 | 8
CCN(CC(=O)Nc1cc(Cl)ccc1-n1cncn1)Cc1nc2ccccc2c(=O)[nH]1 | 0 | 31* | -3 | 0 | 0 | -8
O=C(C1CCCC1)N1C[C@H]2[C@@H](c3ccccc31)[C@H](CO)N2C(=O)Nc1cccc(F)c1 | 0 | -1 | 0 | 0 | 0 | -7
C[C@H](CO)N1C[C@H](C)[C@H](CN(C)C(=O)NC2CCCCC2)OCCCC[C@H](C)Oc2ccc(NC(=O)Nc3ccc(F)cc3)cc2C1=O | 0 | -1 | 1 | . | 1 | .
CC1(Cc2ccc(Cl)c(Cl)c2)C(=O)Nc2ccc(S(=O)(=O)NC3CCCCC3)cc21 (stereo not given) | 0 | 12 | 1 | 0 | 0 | 31
CCOC(=O)C1CCN(C(=O)Cc2ccccc2OC)CC1 | 0 | -4 | 0 | . | 56* | 3
SMILES | Xi reactivation | DENV2 CPE rescue | PglD inh | E-selectin induc | FGF22 binding | C2C12 statin
COc1ccc(S(=O)(=O)N(CC(=O)N2CCCCCC2)c2ccccc2OC)cc1 | 0 | 10 | -3 | 0 | 0 | 99*
C[C@@H]1CN([C@@H](C)CO)C(=O)c2cc(-c3cncnc3)cnc2O[C@@H]1CN(C)C(=O)Nc1ccc2c(c1)OCO2 | 0 | -3 | 0 | 0 | 0 | -9
C[C@@H]1CN([C@@H](C)CO)C(=O)c2cc(NC(=O)Nc3ccc4c(c3)OCO4)ccc2O[C@@H](C)CCCCO[C@@H]1CN(C)S(=O)(=O)c1ccccc1 | 0 | 11 | -3 | 0 | -1 | .
COc1ccccc1S(=O)(=O)N[C@H]1CC[C@H](CC(=O)NCc2cc(F)cc(F)c2)O[C@@H]1CO | 0 | -8 | . | 0 | . | .
CC1(C)NC(=O)N(CC(O)COc2cccc(F)c2)C1=O (stereo not given) | 0 | 2 | -2 | 0 | 0 | -13
Cc1cc(Cl)ccc1NC(=O)COC(=O)c1nc2nccc(C)n2n1 | 0 | -1 | . | 4 | 43* | .
O=C(C[C@H]1C[C@@H]2c3cc(NC(=O)C4CCC4)ccc3O[C@@H]2[C@@H](CO)O1)NCc1cccc(F)c1 | 0 | -4 | 1 | 0 | -1 | -3
CC=Cc1ccc2n(c1=O)C[C@H]1[C@H](CO)[C@@H](C(=O)NCCC)N(Cc3cocn3)[C@@H]21 (mixture of isomers) | 0 | 78* | 7 | 0 | 1 | -35
COc1cc(OC)cc(C(=O)N2CCN(Cc3cccc(F)c3)CC2)c1 | . | . | 4 | . | . | .
CO[C@H]1CN(C)C(=O)c2cc(NC(=O)C3CC3)ccc2OC[C@@H](C)N(Cc2ccccc2)C[C@@H]1C | 0 | 0 | 6 | 0 | 0 | 14
CN1C(=O)CC(N2CCN(c3ccccc3)CC2)C1=O (stereo not given) | . | . | -1 | . | . | 138*
CS(=O)(=O)N1CCN=C1SCc1ccc([N+](=O)[O-])cc1 | 0 | -8 | . | . | 43* | .
CCC(CC)C(=O)Nc1cccc(/C(C)=N/NC(=O)c2ccccc2Cl)c1 | . | . | 7 | . | . | 112*
CC1CN(S(=O)(=O)c2cccc(C(=O)NCCc3ccc(S(N)(=O)=O)cc3)c2)CC(C)O1 (stereo not given) | 0 | -2 | -2 | 0 | 43* | 1
COc1ccc(NC(=O)N(C)C[C@H]2Oc3ccc(NC(=O)C4CCCCC4)cc3CC(=O)N([C@@H](C)CO)C[C@H]2C)cc1 | -1 | -2 | -5 | 0 | 0 | -4
Cc1ccc(S(=O)(=O)N(C)C[C@@H]2Oc3ccc(NC(=O)Nc4ccc(C(F)(F)F)cc4)cc3C(=O)N([C@@H](C)CO)C[C@@H]2C)cc1 | 0 | -8 | -3 | -1 | 2.8* | -79
C[C@H](CO)N1C[C@H](C)[C@H](CN(C)Cc2ccc(-c3ccccc3)cc2)Oc2ccc(NC(=O)C3CC3)cc2C1=O | 0 | -6 | -1 | 0 | 0 | -3
CO[C@@H]1CN(C)C(=O)c2cc(NC(=O)c3ccc4c(c3)OCO4)ccc2OC[C@@H](C)N(CC2CC2)C[C@@H]1C | 0 | 77* | 0 | 0 | 0 | 16
C[C@@H]1CN([C@H](C)CO)C(=O)c2cc(NS(C)(=O)=O)ccc2O[C@@H](C)CCCCO[C@H]1CN(C)C(=O)Nc1ccc(F)cc1 | 0 | -3 | 4 | 0 | 0 | .
